Screening data (PubChem)
TCR CD3 inh: inhibitors of human TCR-CD3 interaction, primary screen, biochemical, fluorescence, TAMRA-labeled TCR probe. inhibition, % at 9.4 µM. AID 651800, 2012. 0.37% of 360,000 active; in the data active = inhibition above about 19%;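 note: recombinant mutant TCR 2C K166C tagged with TAMRA read by polarization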
MBD2 DNA inh: inhibitors of MBD2 binding to methylated DNA, primary screen, biochemical, TR-FRET, DNA-binding domain, human; inhibition, % at 4.4 µM; MBD2 binding to methylated oligonucleotide; AID 686964, 2013; 0.31% of 370,000 active; Methyl-CpG-binding domain protein 2 (Homo sapiens), Q9UBB5; in the data active = inhibition above about 13%
LEDGF integ inh: blockers of LEDGF/p75-dependent integrase strand transfer – biochemical, TR-FRET, high throughput, primary screen. HIV-1 integrase (with human LEDGF/p75). TR-FRET IN-LEDGF/p75 DNA integration, Eu/Cy5. inhibition, % at 3.7 µM. 0.64% of 370,000 active. AID 743269, 2014;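 active = inhibition above the screen-wide mean plus 3 SD, cut at about 13% in these data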;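 note: signal is the Cy5 over europium emission ratio at 671 and 618 nm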
UHRF1 MBD2 ctr: UHRF1 methylated DNA binding inhibitors, primary screen, counter-screen for MBD2 inhibitor project, biochemical, TR-FRET, human UHRF1, single concentration; UHRF1 binding to methylated oligo; AID 687016, 2013; E3 ubiquitin-protein ligase UHRF1 (Homo sapiens), Q96T88; inhibition, % at 4.4 µM; 0.75% of 370,000 active; in the data active = inhibition above about 21%;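 note: UHRF1 SRA domain binding a hemimethylated CpG hairpin DNA probe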
ARFGAP1 inhibitor: inhibitors of rat ARFGAP1 GAP activity, primary screen, biochemical, fluorescence polarization, GDP tracer; ADP-ribosylation factor GTPase-activating protein 1 (Rattus norvegicus), Q62848; Arfgap1-stimulated ARF1 GTP hydrolysis, GDP FP detection; inhibition, % at 16.5 µM; 0.26% of 360,000 active; AID 651572, 2012;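 active = inhibition above a per-plate limit, mean inhibition of low control wells plus 3 SD, cut at about 25% in these data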
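System: truncated rat Arfgap1 GAP domain / Medium: HEPES-based buffer, pH 7.5 / Also added: N-terminally truncated human ARF1-GTP substrate / Incubation: enzyme reaction 120 min at 25 °C after 20 min preincubation / Measured by: FP of antibody-bound GDP Alexa 633 tracer, ex 620/em 688 nm / Replicates: singlicate, each compound tested once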
ASAP1 inh: inhibitors of human ASAP1 ArfGAP activity, primary screen, biochemical, fluorescence polarization | inhibition, % at 16.5 µM | Arf-GAP with SH3 domain, ANK repeat and PH domain-containing protein 1 (Homo sapiens), … | 0.19% of 360,000 active | ASAP1-stimulated ARF1 GTP hydrolysis, GDP FP detection | AID 624377, 2012; in the data active = inhibition above about 25%
Target sequence (Q9ULH1 325-724 limits assumed): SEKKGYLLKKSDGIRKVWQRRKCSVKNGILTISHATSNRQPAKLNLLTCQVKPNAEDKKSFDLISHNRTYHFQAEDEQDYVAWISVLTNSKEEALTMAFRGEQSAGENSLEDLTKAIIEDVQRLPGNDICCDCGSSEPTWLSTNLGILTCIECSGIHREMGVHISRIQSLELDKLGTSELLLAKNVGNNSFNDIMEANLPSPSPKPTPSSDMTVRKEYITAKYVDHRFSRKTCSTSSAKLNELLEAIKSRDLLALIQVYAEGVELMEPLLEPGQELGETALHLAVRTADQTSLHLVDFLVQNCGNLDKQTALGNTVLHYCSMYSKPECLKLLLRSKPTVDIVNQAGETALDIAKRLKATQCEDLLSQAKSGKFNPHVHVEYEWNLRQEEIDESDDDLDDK
Each line names hits and unclear results; the compound was inactive in the other large screens. Sampled rows, rich in hits. Any-hit rate of the full collection: about 2%.

CCCCN(C(=O)c1ccc(NC2CC2)c([N+](=O)[O-])c1)c1c(N)n(CCCC)c(=O)[nH]c1=O	none
NC(=O)c1nc(N2CCOCC2)nc(N2CCOCC2)n1	UHRF1 MBD2 ctr 37
Cc1cccc(C)c1-n1nnnc1C(c1ccnc2ccccc12)N(C)Cc1ccccc1 (configuration not stated)	none
O=C(COC(=O)c1ccccc1F)Nc1cccnc1Cl	UHRF1 MBD2 ctr 25
COCc1cn(-c2nc3ccccc3s2)nn1	none
Cc1cccc(NC(=O)c2ccc(S(=O)(=O)NCc3ccco3)cc2)n1	UHRF1 MBD2 ctr 30
O=C(c1nc(SCc2ccc([N+](=O)[O-])cc2)n2ccccc12)C(F)(F)F	UHRF1 MBD2 ctr 24
COc1ccc2cc3c(nc2c1)OCC3	UHRF1 MBD2 ctr 21
CCCc1nc2ccccc2c(C(=O)OCC(=O)Nc2cccc(S(=O)(=O)N3CCOCC3)c2)c1CC	ARFGAP1 inhibitor 28.1
CN(C1CCCCC1)S(=O)(=O)c1ccc(=S)[nH]c1	none
CN(C(=O)COC(=O)c1cc([N+](=O)[O-])ccc1N1CCOCC1)C1CCCCC1	none
CC1CN(C(=O)c2cc3c(=O)n4ccccc4nc3n2C)CC(C)O1 (configuration not stated)	UHRF1 MBD2 ctr 26.6
O=C(NCCCn1ccnc1)/C(=C/c1ccccc1)NC(=O)c1ccccc1	UHRF1 MBD2 ctr 25
C#CCN(C(=O)CC1C(=O)NCCN1C/C=C/c1ccccc1)C1CCCCC1 (configuration not stated)	UHRF1 MBD2 ctr 44
COc1cccc(-c2cnc3c(NC=O)cc(-c4ccccc4)cn23)c1	none
CCc1ccc(OCC(=O)NC(=S)Nc2ccc(C(C)=O)cc2)c(Br)c1	UHRF1 MBD2 ctr 24
O=C(NCCC1=CCCCC1)C(=O)NCC1OCCCN1S(=O)(=O)c1ccc(F)cc1 (configuration not stated)	none
Cc1cc2cc(CNC(=O)CCC(=O)O)ccc2n1C	none
CCn1c(SCc2nc3sc(C(=O)O)c(C)c3c(=O)[nH]2)nc2ccccc21	UHRF1 MBD2 ctr 25
Cc1ccc(NC(=S)NC(=O)CC2CC(C)(C)OC2=O)cc1 (configuration not stated)	UHRF1 MBD2 ctr 62.3
CCC[C@H]1[C@@H](NC(=O)c2cccnc2)CC[C@@]23CCCN2C(=O)CCC[C@@H]13	none (no result: TCR CD3 inh, ARFGAP1 inhibitor, ASAP1 inh)
Fc1ccc(CNC(=S)NCc2cccc(Cl)c2)cc1	UHRF1 MBD2 ctr 30
CCOC(=O)c1cc(-c2ccccc2)sc1NC(=O)CN1C(=O)NC(CC)(c2ccc(F)cc2)C1=O (configuration not stated)	UHRF1 MBD2 ctr 24.3
O=C(NCCO)c1cccc(-c2cnc3c(Nc4cccc(OC(F)(F)C(F)F)c4)nccn23)c1	none
CCOc1ccc2ccccc2c1CNCCc1ccc(S(N)(=O)=O)cc1	UHRF1 MBD2 ctr 45
CN1N=C(c2ccc(Cl)cc2)CC(c2ccc(Cl)cc2)C1=O (configuration not stated)	UHRF1 MBD2 ctr 22.1
COc1ccc(NC(=O)CSc2nnc(-c3ccccn3)n2N)cc1Cl	none
O=C(c1cc2nc(C3CC3)cc(C(F)F)n2n1)N1CCOCC1	UHRF1 MBD2 ctr 21
COc1cc(NC(=O)c2ccc3c(c2)OCO3)ccc1NC(=O)C(C)C	UHRF1 MBD2 ctr 66
